Data taken from ChEMBL document CHEMBL4376900, “Structure-Activity Relationship of Antischistosomal Ozonide Carboxylic Acids” (J Med Chem, 2020).
Values after ≈ are worked out from the molar mass of the structure shown.

How the values were obtained:
[1] = Partition coefficient, logD of the compound at pH 7.4 by HPLC analysis; format: physicochemical; conditions: octanol/water
[2] = Kinetic solubility in pH 6.5 phosphate buffer incubated for 30 mins by nephelometry; format: physicochemical; conditions: read-out: Kinetic_solubility
Procedure, shortened: (§1)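 DMSO stocks (10 mg/mL) diluted into pH 6.5 phosphate buffer or 0.01 M HCl (about pH 2.0) at 1% final DMSO. After 30 min, a solubility range was determined by nephelometry.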

U2OS = assay: Cytotoxicity in human U2OS assessed as reduction in cell viability up to 50 uM incubated for 24 hrs by Alamar blue sye based assay
Procedure, shortened: (§2)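 Cells maintained in D10 medium were grown to confluence, then exposed to increasing compound concentrations (0–100 μM) for 24 h. Alamar blue (10 mM) was then added for 4 h, and viability was read as fluorescence.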

[3] = Intrinsic clearance in human liver microsomes in presence of NADPH-regenerating system incubated over 60 mins; format: ADME, Microsome; conditions: read-out: CLH
Procedure, shortened: (§3)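 Compounds incubated at 37 °C with liver microsomes at 0.4 mg/mL protein. Reaction started by adding an NADPH-regenerating system and quenched with acetonitrile containing diazepam internal standard at several time points over 60 min. No-NADPH controls were quenched at 2, 30 and 60 min.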

[4] = Kinetic solubility in pH 2.0 0.01M HCl buffer incubated for 30 mins by nephelometry; format: physicochemical; conditions: read-out: Kinetic_solubility; procedure, shortened: as §1
[5] = Cytotoxicity in human HC04 assessed as reduction in cell viability up to 50 uM incubated for 24 hrs by Alamar blue sye based assay; procedure, shortened: as §2
Schistosoma mansoni [6] = assay: Antischistosomal activity against Schistosoma mansoni infected in NMRI mouse assessed as reduction in total adult worm burden at 400 mg/kg, po administered as single dose starting on day 49 post-infection and measured at 28 days post treatment relative to control; format: functional; design: scale not given: the % may be the effect or the level left
[7] = Intrinsic clearance in mouse liver microsomes in presence of NADPH-regenerating system incubated over 60 mins; format: ADME, Microsome; conditions: read-out: CLH; procedure, shortened: as §3
HEK-293T = assay: Cytotoxicity in human HEK293T assessed as reduction in cell viability up to 50 uM incubated for 24 hrs by Alamar blue sye based assay; procedure, shortened: as §2
Albumin = Albumin (Homo sapiens, UniProt P02768); assay: Protein binding to human albumin by HPLC analysis; format: ADME; conditions: isolated protein
Chain of Albumin (P02768 whole entry): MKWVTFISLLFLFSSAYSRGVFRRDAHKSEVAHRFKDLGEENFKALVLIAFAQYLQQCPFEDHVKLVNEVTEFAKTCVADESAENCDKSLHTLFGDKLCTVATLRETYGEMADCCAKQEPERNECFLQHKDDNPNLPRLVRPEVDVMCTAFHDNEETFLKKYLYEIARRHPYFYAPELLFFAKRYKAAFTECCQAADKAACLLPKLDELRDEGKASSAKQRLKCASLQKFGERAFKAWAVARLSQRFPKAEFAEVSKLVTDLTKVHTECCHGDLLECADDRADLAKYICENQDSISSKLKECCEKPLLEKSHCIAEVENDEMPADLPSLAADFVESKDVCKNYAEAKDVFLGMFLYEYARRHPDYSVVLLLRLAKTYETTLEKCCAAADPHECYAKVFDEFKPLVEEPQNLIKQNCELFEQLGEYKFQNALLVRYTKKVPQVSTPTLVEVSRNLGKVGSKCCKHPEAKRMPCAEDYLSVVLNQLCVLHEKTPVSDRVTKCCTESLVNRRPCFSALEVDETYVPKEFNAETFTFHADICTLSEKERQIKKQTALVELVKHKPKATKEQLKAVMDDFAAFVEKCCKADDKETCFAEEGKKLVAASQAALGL
Procedure, shortened: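 Binding estimated chromatographically using a gradient HPLC method derived from the Valko approach.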

HFF = assay: Cytotoxicity in HFF assessed as reduction in cell viability up to 50 uM incubated for 24 hrs by Alamar blue sye based assay; conditions: human; procedure, shortened: as §2
Schistosoma mansoni [8] = assay: Antischistosomal activity against Schistosoma mansoni infected in mouse assessed as reduction in juvenile worm burden at 200 mg/kg, po administered as single dose relative to control; format: functional; design: scale not given: the % may be the effect or the level left
Procedure, shortened: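 Female NMRI mice, 4 weeks old, infected subcutaneously with about 100 S. mansoni cercariae. Juvenile-stage treatment was a single oral dose on day 21 post-infection in 7% v/v Tween 80 / 3% v/v ethanol (10 mL/kg). Untreated infected mice (n = 8) served as controls. Necropsy by CO2 21 days post-treatment, with worms picked, sexed and counted.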

Schistosoma mansoni [9] = assay: Antischistosomal activity against Schistosoma mansoni infected in mouse assessed as reduction in adult worm burden at 400 mg/kg, po administered as single dose relative to control; format: functional; design: scale not given: the % may be the effect or the level left
Schistosoma haematobium = assay: Antischistosomal activity against Schistosoma haematobium infected in mouse assessed as reduction in adult worm burden at 400 mg/kg, po administered as single dose relative to control; format: functional; design: scale not given: the % may be the effect or the level left
Schistosoma japonicum [10] = assay: Antischistosomal activity against Schistosoma japonicum; format: functional, organism-based
Schistosoma mansoni [11] = assay: Antischistosomal activity against Schistosoma mansoni; format: functional, organism-based
Schistosoma japonicum [12] = assay: Antischistosomal activity against Schistosoma japonicum infected in mouse assessed as reduction in adult worm burden at 400 mg/kg, po administered as single dose relative to control; format: functional; design: scale not given: the % may be the effect or the level left

Compound | logD [1] | solubility kinetic at 0.5 h [2] | Activity (U2OS) | microsomal CLint [3] | solubility kinetic at 0.5 h [4] | Activity [5] | Activity (Schistosoma mansoni [6]) | microsomal CLint [7] | Activity (HEK-293T) | PPB (Albumin) | Activity (HFF) | Activity (Schistosoma mansoni [8]) | Activity (Schistosoma mansoni [9]) | Activity (Schistosoma haematobium) | IC50 (Schistosoma japonicum [10]) | IC50 (Schistosoma mansoni [11]) | Activity (Schistosoma japonicum [12])
CS(=O)(=O)O.O=C(O)CNCc1ccc([C@H]2CC[C@]3(CC2)OOC2(O3)C3CC4CC(C3)CC2C4)cc1 (some centres not stated) | 3.3 | < 12.5 µg/mL | Non-Toxic | < 7 µL/min/mg | < 6.3 µg/mL | Non-Toxic | 90% | 10 µL/min/mg | Non-Toxic | 97.6% | Non-Toxic |  |  |  |  |  | 
O=C(O)c1cccc([C@H]2CC[C@]3(CC2)OOC2(O3)C3CC4CC(C3)CC2C4)c1 (some centres not stated) | 3 | < 1.6 µg/mL |  | 12 µL/min/mg | < 1.6 µg/mL |  | 63% | 30 µL/min/mg |  | 98.9% |  |  |  |  |  |  | 
O=C(O)COc1ccc([C@H]2CC[C@]3(CC2)OOC2(O3)C3CC4CC2CC(C3)C4O)cc1 (some centres not stated) | 1.7 | < 1.6 µg/mL |  | < 7 µL/min/mg | 25 to 50 µg/mL (≈ 58.1 to 116 µM) |  | 14% | < 7 µL/min/mg |  | 98.5% |  |  |  |  |  |  | 
CS(=O)(=O)O.O=C(O)COc1ccc([C@H]2CC[C@]3(CC2)OOC2(O3)C3CC4CC2CC(C3)N4)cc1 (some centres not stated) | 1.3 | 3.1 to 6.3 µg/mL |  | 35 µL/min/mg | < 1.6 µg/mL |  | 29% | 27 µL/min/mg |  |  |  |  |  |  |  |  | 
CCOC(=O)COc1ccc([C@H]2CC[C@]3(CC2)OOC2(O3)C3CC4CC(C3)CC2C4)cc1 (some centres not stated) | > 5.3 | < 1.6 µg/mL |  |  | < 0.78 µg/mL |  | 60% |  |  | 98.9% |  |  |  |  |  |  | 
CS(=O)(=O)O.O=C(O)C1CN(Cc2ccc([C@H]3CC[C@]4(CC3)OOC3(O4)C4CC5CC(C4)CC3C5)cc2)C1 (some centres not stated) |  | 6.3 to 12.5 µg/mL |  | 7 µL/min/mg | < 1.6 µg/mL |  | 43% | 10 µL/min/mg |  |  |  |  |  |  |  |  | 
O=C(O)COc1ccc([C@H]2CC[C@]3(CC2)OOC2(O3)C3CC4CC2CC(C3)C4=O)cc1 (some centres not stated) | 1.9 | < 1.6 µg/mL |  |  | 50 to 100 µg/mL (≈ 117 to 233 µM) |  | 24% |  |  | 97.8% |  |  |  |  |  |  | 
CS(=O)(=O)O.NC1C2CC3CC1CC(C2)C31OO[C@]2(CC[C@@H](c3ccc(OCC(=O)O)cc3)CC2)O1 (some centres not stated) | 1.4 | 6.3 to 12.5 µg/mL |  | 13 µL/min/mg | < 1.6 µg/mL |  | 30% | 8 µL/min/mg |  | 94.2% |  |  |  |  |  |  | 
O=C(O)COc1ccc([C@H]2CC[C@]3(CC2)OOC2(O3)C3CC4CC(C3)CC2C4)cc1Cl (some centres not stated) | 3.2 | < 3.1 µg/mL | Non-Toxic | < 7 µL/min/mg | 3.1 to 6.3 µg/mL (≈ 6.91 to 14 µM) | Non-Toxic | 84% | 8 µL/min/mg | Non-Toxic | > 99.5% | Non-Toxic |  |  |  |  |  | 
C[C@H]1[C@@H](O)O[C@@H]2O[C@@]3(C)CC[C@H]4[C@H](C)CC[C@@H]1[C@@]24OO3 [ARTENIMOL] |  |  |  |  |  |  | 66% |  |  |  |  |  |  |  |  |  | 
O=C(O)CCCOc1ccc([C@H]2CC[C@]3(CC2)OOC2(O3)C3CC4CC(C3)CC2C4)cc1 (some centres not stated) | 3.6 | < 3.1 µg/mL |  | < 7 µL/min/mg | < 1.6 µg/mL |  | 55% | 8 µL/min/mg |  | > 99.5% |  |  |  |  |  |  | 
O=C(O)COc1c(Cl)cc([C@H]2CC[C@]3(CC2)OOC2(O3)C3CC4CC(C3)CC2C4)cc1Cl (some centres not stated) | 3.3 | < 3.1 µg/mL |  |  | 3.1 to 6.3 µg/mL (≈ 6.41 to 13 µM) |  | 32% |  |  |  |  |  |  |  |  |  | 
CS(=O)(=O)O.CS(=O)(=O)O.O=C(O)CNCc1ccc([C@H]2CC[C@]3(CC2)OOC2(O3)C3CC4CC2CC(C3)N4)cc1 (some centres not stated) | 1.6 | > 100 µg/mL |  | < 7 µL/min/mg | 50 to 100 µg/mL |  | 41% | < 7 µL/min/mg |  |  |  |  |  |  |  |  | 
O=C(O)c1ccc([C@H]2CC[C@]3(CC2)OOC2(O3)C3CC4CC(C3)CC2C4)cc1 (some centres not stated) | 3 | < 3.1 µg/mL |  |  | < 1.6 µg/mL |  |  |  |  | 98.8% |  | 100% |  |  |  |  | 
O=C(O)CN1CCC(Oc2ccc([C@H]3CC[C@]4(CC3)OOC3(O4)C4CC5CC(C4)CC3C5)cc2)CC1 (some centres not stated) |  |  | Non-Toxic | < 7 µL/min/mg |  | Non-Toxic | 75% | < 7 µL/min/mg | Non-Toxic |  | Non-Toxic |  |  |  |  |  | 
CS(=O)(=O)NC(=O)COc1ccc([C@H]2CC[C@]3(CC2)OOC2(O3)C3CC4CC(C3)CC2C4)cc1 (some centres not stated) | 3 | < 1.6 µg/mL |  | < 7 µL/min/mg | 6.3 to 12.5 µg/mL (≈ 12.8 to 25.4 µM) |  | 53% | 12 µL/min/mg |  |  |  |  |  |  |  |  | 
O=C(O)COc1ccc([C@H]2CC[C@]3(CC2)OOC2(O3)C3CC4CC2CC(C3)C4(F)F)cc1 (some centres not stated) | 2.9 | < 1.6 µg/mL |  | 23 µL/min/mg | 12.5 to 25 µg/mL (≈ 27.7 to 55.5 µM) |  | 57% | 130 µL/min/mg |  | 99.4% |  |  |  |  |  |  | 
CC(=O)NC1C2CC3CC1CC(C2)C31OO[C@]2(CC[C@@H](c3ccc(OCC(=O)O)cc3)CC2)O1 (some centres not stated) | 1.8 | 3.1 to 6.3 µg/mL (≈ 6.57 to 13.4 µM) |  | 10 µL/min/mg | 12.5 to 25 µg/mL (≈ 26.5 to 53 µM) |  | 0% | < 7 µL/min/mg |  | 98.2% |  |  |  |  |  |  | 
O=C(O)CNC(=O)COc1ccc([C@H]2CC[C@]3(CC2)OOC2(O3)C3CC4CC(C3)CC2C4)cc1 (some centres not stated) | 3 | 12.5 to 25 µg/mL (≈ 26.5 to 53 µM) | Non-Toxic | < 7 µL/min/mg | < 3.1 µg/mL | Non-Toxic | 76% |  | Non-Toxic | 98.5% | Non-Toxic |  |  |  |  |  | 
O=C([O-])C1CCN(CCOc2ccc([C@H]3CC[C@]4(CC3)OOC3(O4)C4CC5CC(C4)CC3C5)cc2)CC1.[Na+] (some centres not stated) | 3.8 | 3.1 to 6.3 µg/mL |  | < 7 µL/min/mg | < 1.6 µg/mL |  | 0% | 9 µL/min/mg |  | 98% |  |  |  |  |  |  | 
O=C(O)COc1ccc([C@H]2CC[C@]3(CC2)OOC2(O3)C3CC4CC(C3)CC2C4)cc1 (some centres not stated) | 2.9 | < 1.6 µg/mL |  |  | 6.3 to 12.5 µg/mL (≈ 15.2 to 30.2 µM) |  |  |  |  |  |  | 84% | 80% | 86% | 39 µM | 44 µM | 69%
O=C(O)CCCCOc1ccc([C@H]2CC[C@]3(CC2)OOC2(O3)C3CC4CC(C3)CC2C4)cc1 (some centres not stated) | 4 | < 1.6 µg/mL |  | < 7 µL/min/mg | < 1.6 µg/mL |  | 51% | 13 µL/min/mg |  | > 99.5% |  |  |  |  |  |  | 
CC(C)(Oc1ccc([C@H]2CC[C@]3(CC2)OOC2(O3)C3CC4CC(C3)CC2C4)cc1)C(=O)O (some centres not stated) | 3.1 | < 1.6 µg/mL |  | < 7 µL/min/mg | 3.1 to 6.3 µg/mL (≈ 7 to 14.2 µM) |  | 48% | 7 µL/min/mg |  | > 99.5% |  |  |  |  |  |  | 
O=C(O)COc1ccc([C@H]2CC[C@]3(CC2)OOC2(O3)C3CC4CC(C3)CC2C4)cc1C(=O)O (some centres not stated) | 1.9 | < 3.1 µg/mL |  | < 7 µL/min/mg | > 100 µg/mL |  | 0% | 8 µL/min/mg |  | 99.1% |  |  |  |  |  |  | 
O=C(O)c1cc([C@H]2CC[C@]3(CC2)OOC2(O3)C3CC4CC(C3)CC2C4)ccc1O (some centres not stated) | 3 | < 1.6 µg/mL |  | 108 µL/min/mg | > 100 µg/mL |  | 36% | 20 µL/min/mg |  |  |  |  |  |  |  |  | 
